# Reference: ChEMBL document CHEMBL4354825, “Design and Synthesis of Basic Selective Estrogen Receptor Degraders for Endocrine Therapy Resistant Breast Cancer” (J Med Chem, 2019)
# The source made the active and inactive calls. The calls are words filed in the database; no cut-off is given here.
# Key:
# [1] = Oral bioavailability in C57BL/6 mouse at 50 mg/kg measured upto 24 hrs by LC-MS/MS analysis; format: ADME, organism-based; conditions: in vivo
# How it was run: (§1)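 Full PK run by a contract lab. Dosing was 50 mg/kg p.o. in water and 10% SBE-β-CD/PEG-400 (9:1 v/v), and 5 mg/kg i.v. Sampling at 0.25, 0.5, 1, 2, 4, 8 and 24 h (N = 5). Plasma samples were diluted in 50% acetonitrile and quantified by LC-MS/MS against standards serially diluted in 50% acetonitrile. Brain was also sampled after the oral dose.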
# [2] = target: T1, Estrogen receptor (Homo sapiens) (UniProt P03372); experiment: Induction of degradation of ERalpha in human MCF7:WS8 cells at 10 nM in presence of MG-132 incubated for 24 hrs by Western blot analysis; format: cell-based
# T1 sequence (whole entry): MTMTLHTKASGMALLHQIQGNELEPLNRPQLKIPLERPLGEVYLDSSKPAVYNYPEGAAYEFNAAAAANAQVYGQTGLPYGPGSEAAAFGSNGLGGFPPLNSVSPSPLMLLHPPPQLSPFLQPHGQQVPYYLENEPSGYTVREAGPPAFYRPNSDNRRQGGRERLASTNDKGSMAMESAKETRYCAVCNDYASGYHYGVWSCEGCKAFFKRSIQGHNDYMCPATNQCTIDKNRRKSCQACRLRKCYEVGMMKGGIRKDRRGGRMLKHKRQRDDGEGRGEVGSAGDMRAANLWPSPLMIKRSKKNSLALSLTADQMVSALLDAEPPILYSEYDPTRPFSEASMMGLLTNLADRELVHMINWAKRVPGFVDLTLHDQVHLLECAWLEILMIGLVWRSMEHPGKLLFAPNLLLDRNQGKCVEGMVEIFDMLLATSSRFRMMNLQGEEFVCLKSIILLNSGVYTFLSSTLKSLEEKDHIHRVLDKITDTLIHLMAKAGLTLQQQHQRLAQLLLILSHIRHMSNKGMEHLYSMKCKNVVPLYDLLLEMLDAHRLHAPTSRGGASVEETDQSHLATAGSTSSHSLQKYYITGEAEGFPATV
# [3] = Half life in C57BL/6 mouse at 5 mg/kg, iv measured upto 24 hrs by LC-MS/MS analysis; format: ADME, organism-based; conditions: in vivo; how it was run: as §1
# [4] = tested on: Mus musculus; experiment: In vivo degradation of ERalpha in C57BL/6 mouse at 50 mg/kg, po administered for 3 days and measured on day 3 by Western blot analysis; format: functional, organism-based
# How it was run: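 Female C57BL/6J mice aged 9–12 weeks were dosed at 50 mg/kg p.o. in PEG 400/10% HPCD (1:9 v/v). Regimens were a single dose with sacrifice at 5 h, or 3 daily doses with sacrifice 5 h (n = 5) or 7 h (n = 6) after the last dose. Ovaries and uterus were homogenized, 20 μg protein was run by SDS-PAGE, and the blot was probed for ERα and normalized to β-actin.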
# [5] = tested on: Rattus norvegicus; experiment: Induction of uterotrophic activity in Sprague-Dawley rat assessed as increase in uterine weight at 10 mg/kg, po administered for 3 days and measured after 24 hrs of last dosing by hematoxylin eosin staining based imaging analysis; format: functional, organism-based
# How it was run: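 Female Sprague-Dawley rats were dosed from day 19 of age once daily for 3 days: 10 mg/kg p.o. in 2% Tween 80/0.5% methylcellulose. EE2 (0.1 mg/kg p.o., peanut oil) was the positive control. Uteri were excised and weighed 24 h after the last dose; one half was fixed in 4% paraformaldehyde for H&E histology.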
# [6] = target: T2, Estrogen receptor (Homo sapiens, UniProt P03372); experiment: Inhibition of ERalpha in human MCF7:WS8 cells assessed as increase in degradation of ERalpha incubated for 24 hrs by In-Cell Western assay; format: cell-based
# T2 sequence (P03372 whole entry): T1 sequence (whole entry)
# How it was run: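 MCF7:WS8 cells were estrogen-stripped for 2 days and plated at 2.5 × 10^4 per well. ERα was detected by in-cell western (H10 antibody), with signal normalized to CellTag 700.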
# [7] = AUC extrapolated from the last time point to infinity in CD-1 mouse plasma at 50 mg/kg, po measured upto 24 hrs by LC-MS/MS analysis; conditions: in vivo
# [8] = AUClast/D in CD-1 mouse at 5 mg/kg, iv measured upto 24 hrs by LC-MS/MS analysis; conditions: in vivo
# [9] = Cmax in CD-1 mouse plasma at 50 mg/kg, po measured upto 24 hrs by LC-MS/MS analysis; conditions: in vivo
# [10] = AUClast in CD-1 mouse plasma at 50 mg/kg, po measured upto 24 hrs by LC-MS/MS analysis; conditions: in vivo
# [11] = Drug concentration in C57BL/6 mouse brain at 100 mg/kg, po measured after 2 hrs by LC/MS-MS analysis; format: ADME, organism-based; conditions: read-out: Drug uptake
# How it was run: (§2)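 PK screen in female C57BL/6 mice (N = 3 per time point). Dosed by gavage at 100 mg/kg in HPβD/PEG-400. Plasma and brain were taken from perfused mice at 30 and 120 min. Quantified by LC-MS/MS in MRM mode, with standard curves in each matrix and a common internal standard. Values are mean and s.d.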
# [12] = Tmax in C57BL/6 mouse brain at 50 mg/kg, po measured upto 24 hrs by LC-MS/MS analysis; format: ADME, organism-based; conditions: in vivo; how it was run: as §1
# [13] = target: T1, Estrogen receptor (Homo sapiens); experiment: Induction of degradation of ERalpha in human MCF7:WS8 cells at 100 nM in presence of MG-132 incubated for 24 hrs by Western blot analysis; format: cell-based
# [14] = organism: Homo sapiens; experiment: Cytotoxicity against human MCF7:WS8 3D spheroid cells assessed as reduction in tumor spheroid size at 10 nM incubated for 14 days
# [15] = organism: Homo sapiens; experiment: Cytotoxicity against human MCF7:WS8 3D spheroid cells assessed as reduction in tumor cell viability at 10 nM incubated for 14 days by celltiter-glo 3D cell viability assay
# [16] = Plasma concentration in C57BL/6 mouse at 100 mg/kg, po measured after 0.5 hrs by LC/MS-MS analysis; format: ADME, organism-based; how it was run: as §2
# [17] = AUC extrapolated from the last time point to infinity in CD-1 mouse at 5 mg/kg, iv measured upto 24 hrs by LC-MS/MS analysis; conditions: in vivo
# [18] = tested on: T47D; experiment: Cytotoxicity against human T47D 3D spheroid cells harboring Y537S mutant assessed as reduction in tumor cell viability at 10 nM incubated for 14 days by celltiter-glo 3D cell viability assay
# [19] = MRT (0 to infinity) in CD-1 mouse at 5 mg/kg, iv measured upto 24 hrs by LC-MS/MS analysis; conditions: in vivo
# [20] = Half life in CD-1 mouse plasma at 50 mg/kg, po measured upto 24 hrs by LC-MS/MS analysis; conditions: in vivo
# [21] = AUClast in C57BL/6 mouse brain at 50 mg/kg, po measured upto 24 hrs by LC-MS/MS analysis; format: ADME, organism-based; set-up: dose 50 mg/kg, time < 24 hr, route oral; conditions: in vivo; how it was run: as §1
structure (smiles),measurement,setting,value
Cc1cc(F)cc(C)c1C(=O)c1sc2cc(O)ccc2c1Oc1ccc(OC2CN(CCCF)C2)cc1,F,[1],21.9%
same,Activity,[2],inactive
same,t1/2,[3],1.68 h
same,Activity,[4],Active
same,Activity,[5],inactive
same,IC50,[6],1.02 nM
same,%AUCextra,[7],26.8%
same,AUClast/dose,[8],153 ng·h/mL
same,Cmax,[9],413 ng/mL
same,AUClast,[10],1678 ng·h/mL
same,concentration at 2 h,[11],1250 nM
same,Tmax,[12],1 h
same,Activity,[13],inactive
same,Activity,[14],Active
same,Activity,[15],Active
same,concentration at 0.5 h,[16],2490 nM
same,%AUCextra,[17],1.52%
same,Activity,[18],Active
same,MRT,[19],1.07 h
same,t1/2,[20],4.48 h
same,AUClast,[21],2106 ng·h/mL
